14 compounds from ChEMBL document CHEMBL1131312 (J Med Chem, 1998) can be followed below.

Data set [1] is described as follows: Water solubility of the compound. The data set is classed as ADME. The conditions noted are these: for S: buffer; for solubility: water, read-out: S.
In data set [2] the target is T1, DNA topoisomerase II (Homo sapiens, UniProt P11388+Q02880). The experiment in a line: Concentration of compound at which inhibitory activity detected against DNA topoisomerase II. The data set is classed as protein assay, Drosophila melanogaster.
Data set [3] has as its system Mus musculus. The experiment in a line: percent T / C values ([…] / control) against P388 murine leukemia cells at 40 mg/kg dose. Format: functional. In outline: (§1)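 CDF1 mice over 18 g implanted iv with 10^6 P388 leukemia cells on day 0 and randomized. Single ip dose on day 1, chosen from 2.5, 10, 40 or 160 mg/kg. Survival and clinical signs followed daily; weights taken days 1, 4 and 8. T/C% is median survival of treated over control × 100; 125-175% is the minimum activity level.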

In data set [4] the test system is Mus musculus. As to the kind of experiment: compound was tested in vivo for inhibition of P388 murine leukemia cells after iv / ip administration. The data set is classed as functional. Put shortly:
as §1

Data set [5] can be described thus: in vitro inhibitory activity against tubulin polymerization. Also noted: species or system Ovis aries.
The subject of the next data set is L1210. The experiment in a line: In vitro cytotoxic activity against murine L1210 leukemia cells. The data set is classed as functional, cell-based, Mus musculus. Put shortly:
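Murine L1210 leukemia cells grown in RPMI 1640 with 10% heat-inactivated horse serum at 37 °C, 5% CO2, used within 40 passages (doubling time 8-10 h). Exponentially growing cells (1.5 × 10^5/well) exposed to a concentration range for 48 h, then counted electronically.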

Data set [6] has as its target T1, DNA topoisomerase II. As to the kind of experiment: In vitro inhibitory activity against DNA topoisomerase II. Format: protein assay, Drosophila melanogaster.
Data set [7] deals with Mus musculus. The experiment in a line: percent T / C values ([…] / control) against P388 murine leukemia cells at 160 mg/kg dose. Format: functional. Put shortly:
as §1

Data set [8] in a line: Water solubility of the compound; insoluble. The data set is classed as ADME. The conditions noted are these: buffer.
The test system of data set [9] is Mus musculus. The experiment in a line: Compound was tested in vivo for inhibition of P388 murine leukemia cells after iv / ip administration at 40 mg/ kg; NA indicates inactive. Format: functional, organism-based. Also noted: dose 40 mg/ kg. In outline:
(§2)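 P388 leukemia cells (10^6/mouse) implanted iv in CDF1 mice (>18 g) on day 0. After randomization, single ip dose on day 1 from the series 2.5, 10, 40, 160 mg/kg. Daily clinical checks and death recorded, weights on days 1, 4, 8. Activity scored as median survival treated/control ×100 (T/C, %), with 125–175% as minimum activity (NCI criteria).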

The subject of data set [10] is Mus musculus. The experiment in a line: compound was tested in vivo for inhibition of P388 murine leukemia cells after iv / ip administration at 40 mg/ kg; NA indicates inactive. Format: functional, organism-based. Also noted: dose 40 mg/ kg. In outline:
as §2

The mark [11] stands for this setting: Mus musculus, P388, read-out: ED50.

In brackets after ≈: the same amount, converted by molar mass. Activity calls are given as the source filed them.

As usually defined, the EC50 is the concentration needed to bring the measured effect to its halfway point. Broadly, the ED50 is the dose at which the effect has come halfway, by size or by number of responders. For orientation: IC50 means the concentration needed to halve the response being measured. With `COc1cc([C@@H]2c3cc4c(cc3[C@@H](OC3CC(N)C5OC(C)OCC5O3)[C@H]3COC(=O)[C@H]23)OCO4)cc(OC)c1O` (stereo in doubt; 27), the S in data set [1] was found to be 9 mg/mL. On DNA topoisomerase II [2], this compound returned an EC50 greater than 100000 nM. Besides, the T/C max with Mus musculus [3] was 193%. In the data set with Mus musculus [4], this compound returned an ED50 of 1.7 mg/kg. Besides, the IC50 is greater than 50000 nM in [5] and 70 nM in the data set with L1210 (l1210).
In the case of `COc1cc([C@@H]2c3cc4c(cc3C(OC3OC5COC(C)OC5C(O)C3N(C)C)C3COC(=O)[C@@H]32)OCO4)cc(OC)c1O` (stereo partly specified), the solubility in data set [1] is 15 mg/mL (≈ 24.4 mM). The 50% effective concentration (EC50) at DNA topoisomerase II [6] is 56000 nM.
Take `COc1cc([C@@H]2c3cc4c(cc3[C@@H](OC3CC(N)C5OC(C)OCC5O3)[C@H]3COC(=O)[C@H]23)OCO4)cc(OC)c1O` (stereo in doubt; 17): in data set [1], the solubility stood at 11 mg/mL (≈ 19.2 mM). The same compound yielded an EC50 at DNA topoisomerase II [2] greater than 100000 nM. For the same compound, the T/C max in the data set with Mus musculus [7] was determined as 300%. Moreover, the ED50 in the data set with Mus musculus [4] turned out to be 5 mg/kg. In addition, the IC50 was greater than 10000 nM in data set [5] and 230 nM in the data set with L1210 (l1210).
As to `COc1cc([C@@H]2c3cc4c(cc3[C@@H](OC3CC(N5CCOCC5)C5OC(C)OCC5O3)[C@H]3COC(=O)[C@H]23)OCO4)cc(OC)c1O` (stereo partly specified), the S entry in data set [8] was “Insoluble”. Also, at DNA topoisomerase II [2], the EC50 was greater than 1000 nM. The ED50 entry in the data set on Mus musculus [9] is “inactive”. This compound had an IC50 with L1210 (Mus musculus, L1210) greater than 1000 nM.
Turning to `COc1cc([C@@H]2c3cc4c(cc3CC3COC(=O)[C@@H]32)OCO4)cc(OC)c1O` (stereo partly specified), half-maximal inhibition in data set [5] (IC50) required 13000 nM.
As for `COc1cc([C@@H]2c3cc4c(cc3[C@@H](OC3CC(NCC#N)C5OC(C)OCC5O3)[C@H]3COC(=O)[C@H]23)OCO4)cc(OC)c1O` (stereo partly specified), in data set [8], the S entry was “Insoluble”. This compound also displayed an EC50 on DNA topoisomerase II [2] greater than 1000 nM. The compound also came in with a T/C max with Mus musculus [7] of 186%. For the same compound, the ED50 in the data set on Mus musculus [4] (setting [11]) was found to be 20 mg/kg. Besides, the half-inhibitory concentration (IC50) in data set [5] is greater than 100000 nM; in the data set with L1210 (Mus musculus, L1210), 2000 nM.
For the compound `COc1cc([C@@H]2c3cc4c(cc3[C@@H](OC3CC(N(C)C)C5OC(C)OCC5O3)[C@H]3COC(=O)[C@H]23)OCO4)cc(OC)c1O` (stereo in doubt; 29), the solubility in [1] amounted to 26 mg/mL (≈ 43.4 mM). In addition, the EC50 at DNA topoisomerase II [2] is greater than 100000 nM. The compound also showed a T/C max with Mus musculus [3] (40 mg/kg) of 257%. In the data set on Mus musculus [4], this compound registered an ED50 of 5 mg/kg. Further, the IC50 was greater than 50000 nM in [5] and 90 nM in the data set on L1210 (Mus musculus, L1210).
Turning to `COc1cc([C@@H]2c3cc4c(cc3[C@H](O)[C@H]3COC(=O)[C@H]23)OCO4)cc(OC)c1OC` [PODOFILOX], the IC50 in [5] was found to be 3000 nM.
On to `COc1cc([C@@H]2c3cc4c(cc3[C@@H](O[C@@H]3O[C@@H]5CO[C@@H](C)O[C@H]5[C@H](O)[C@H]3O)[C@H]3COC(=O)[C@H]23)OCO4)cc(OC)c1O` [ETOPOSIDE], for which the S in data set [1] was determined as 0.01 mg/mL. The compound further returned a T/C max in the data set with Mus musculus [7] of 242%. Besides, the ED50 with Mus musculus [4] (setting [11]) came out at 5 mg/kg. In addition, the IC50 with L1210 (Mus musculus, L1210) was found to be 200 nM.
For `COc1cc([C@@H]2c3cc4c(cc3[C@@H](O[C@@H]3CC(N)C5OC(C)OCC5O3)[C@H]3COC(=O)[C@H]23)OCO4)cc(OC)c1O` (stereo partly specified), the solubility in data set [1] was found to be 10 mg/mL (≈ 17.5 mM). The EC50 at DNA topoisomerase II [2] was greater than 100000 nM. The ED50 result in the data set on Mus musculus [10] was “inactive”. The IC50 in data set [5] was greater than 50000 nM; in the data set with L1210 (Mus musculus, L1210), 1300 nM.
In the case of `COc1cc([C@@H]2c3cc4c(cc3[C@@H](OC3CC(N)C(O)C(C)O3)[C@H]3COC(=O)[C@H]23)OCO4)cc(OC)c1O` (stereo partly specified), the solubility in data set [1] was found to be 13 mg/mL (≈ 24.5 mM). On DNA topoisomerase II [2], this compound gave an EC50 of 5600 nM. In addition, the ED50 result in the data set with Mus musculus [10] was “inactive”. Also, the IC50 in data set [5] is greater than 10000 nM; in the data set with L1210 (Mus musculus, L1210), 12000 nM.
The corresponding values for `COc1cc([C@@H]2c3cc4c(cc3[C@@H](OC3CC(NCCN)C5OC(C)OCC5O3)[C@H]3COC(=O)[C@H]23)OCO4)cc(OC)c1O` (stereo partly specified) are 40 mg/mL (≈ 65.1 mM), greater than 100000 nM, “inactive”, greater than 10000 nM and 1700 nM.
The corresponding values for `COc1cc([C@@H]2c3cc4c(cc3[C@@H](OC3CC(N)C(O)C(CN)O3)[C@H]3COC(=O)[C@H]23)OCO4)cc(OC)c1O` (stereo partly specified) are 42 mg/mL (≈ 77.1 mM), greater than 100000 nM, “inactive”, 11000 nM and 210 nM.
Turning to `COc1cc([C@@H]2c3cc4c(cc3[C@@H](OC3CC(N(C)C)C5OC(C)OCC5O3)[C@H]3COC(=O)[C@H]23)OCO4)cc(OC)c1O` (stereo in doubt; 28), in data set [1], the S came to 24 mg/mL. This compound displayed an EC50 at DNA topoisomerase II [2] greater than 100000 nM. In the data set on Mus musculus [3] (40 mg/kg), the T/C max came out at 243%. The ED50 in the data set with Mus musculus [4] worked out at 1.7 mg/kg. Moreover, in the data set with L1210 (l1210), the IC50 amounted to 110 nM.
